Assays:
[1] = Antiproliferative activity against human HL60 cells assessed as reduction in cell viability after 72 hrs by ATPlite assay; type: functional, cell-based; settings: HL-60, 72 h
Method in brief: (§1)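 IC50 determined in human cancer cell lines (HCT-116, A-375 melanoma, HL-60, A-549). Camptothecin and etoposide served as reference compounds.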

A-375 = assay: Antiproliferative activity against human A375 cells assessed as reduction in cell viability after 72 hrs by ATPlite assay; type: functional, cell-based; settings: A-375, 72 h; method in brief: as §1
Liver microsome [2] = assay: Metabolic stability in rat liver microsomes at 2 uM after 1 hr by ZQ-LC-MS analysis; type: ADME
A549 = assay: Antiproliferative activity against human A549 cells assessed as reduction in cell viability after 72 hrs by ATPlite assay; type: functional, cell-based; settings: A549, 72 h
Method in brief: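 IC50 values were determined on a panel of four human cancer lines (HCT-116, A-549, HL-60, A-375), with camptothecin and etoposide as reference compounds.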

Plasma [3] = assay: Metabolic stability in rat plasma at 5 uM after 2 hrs by ZQ-LC-MS analysis; type: ADME, cell-free
Method in brief: (§2)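 Compounds were incubated in rat, mouse and human plasma for 120 min at 37 °C. The result is reported as the percentage of parent compound remaining.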

Plasma [4] = assay: Metabolic stability in mouse plasma at 5 uM after 2 hrs by ZQ-LC-MS analysis; type: ADME, cell-free; method in brief: as §2
[5] = Antiproliferative activity against human HCT116 cells assessed as reduction in cell viability at 20 uM after 72 hrs by ATPlite assay; type: functional; settings: HCT-116, 72 h, read-out: GI
Method in brief: (§3)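 HCT-116 human colon cancer cells exposed to compound for 72 h at 20, 10 or 1 μM. Growth inhibition is expressed as percentage relative to nontreated cells.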

[6] = Antiproliferative activity against human HCT116 cells assessed as reduction in cell viability at 1 uM after 72 hrs by ATPlite assay; type: functional; settings: HCT-116, 72 h, read-out: GI; method in brief: as §3
[7] = Metabolic stability in mouse liver microsomes at 2 uM after 1 hr by ZQ-LC-MS analysis; type: ADME
[8] = Antiproliferative activity against human HCT116 cells assessed as reduction in cell viability after 72 hrs by ATPlite assay; type: functional, cell-based; settings: HCT-116, 72 h; method in brief: as §1
Plasma [9] = assay: Metabolic stability in human plasma at 5 uM after 2 hrs by ZQ-LC-MS analysis; type: ADME, cell-free; method in brief: as §2
[10] = Antiproliferative activity against human HCT116 cells assessed as reduction in cell viability at 10 uM after 72 hrs by ATPlite assay; type: functional; settings: HCT-116, 72 h, read-out: GI; method in brief: as §3
Liver microsome [11] = assay: Metabolic stability in human liver microsomes at 2 uM after 1 hr by ZQ-LC-MS analysis; type: ADME

Which IC50 [1] does the source give for CN(C)c1ccc(C#CC2=C[C@@H]3C[C@@]4(OC(=O)C=C24)[C@H]2CCCCN32)cc1 here?
The IC50 was 420 nM.

What about the IC50 (A-375) of the same compound?
The IC50 was 170 nM.

And the Stability (Liver microsome [2])?
The Stability was “Unstable”.

And the IC50 (A549)?
Its IC50 is 600 nM.

What about the Stability (Plasma [3]) of the same compound?
The Stability was “Unstable”.

And the Stability (Plasma [4])?
Its Stability is “Unstable”.

What about the inhibition of growth at 20 µM [5] of the same compound?
The inhibition of growth at 20 µM was 100%.

And the inhibition of growth at 1 µM [6]?
The inhibition of growth at 1 µM was 99.7%.

What about the Stability [7] of the same compound?
The Stability was “Unstable”.

And the IC50 [8]?
Its IC50 is 420 nM.

What about the Stability (Plasma [9]) of the same compound?
Its Stability is “Unstable”.

What about the inhibition of growth at 10 µM [10] of the same compound?
Its inhibition of growth at 10 µM is 100%.

What about the Stability (Liver microsome [11]) of the same compound?
The Stability was “Unstable”.

Which results are given for CN(C)c1ccc(C2=C[C@@H]3C[C@@]4(OC(=O)C=C24)[C@H]2CCCCN32)cc1?
Stability (Liver microsome [2]): Unstable; Stability (Plasma [3]): Stable; Stability (Plasma [4]): Stable; inhibition of growth at 20 µM [5]: 19.3%; inhibition of growth at 1 µM [6]: -1.4%; Stability [7]: Unstable; Stability (Plasma [9]): Stable; inhibition of growth at 10 µM [10]: 5.6%; Stability (Liver microsome [11]): Unstable

For O=C1C=C2C(C#CCCCCl)=C[C@@H]3C[C@@]2(O1)[C@H]1CCCCN31, which Stability (Liver microsome [2]) is on record?
The Stability was “Unstable”.

What about the inhibition of growth at 20 µM [5] of the same compound?
The inhibition of growth at 20 µM was 99.2%.

What about the inhibition of growth at 1 µM [6] of the same compound?
The inhibition of growth at 1 µM was 6.1%.

And the Stability [7]?
Its Stability is “Unstable”.

And the inhibition of growth at 10 µM [10]?
Its inhibition of growth at 10 µM is 97.8%.

What about the Stability (Liver microsome [11]) of the same compound?
The Stability was “Unstable”.

Which IC50 [1] does the source give for COc1ccc(C#CC2=C[C@@H]3C[C@@]4(OC(=O)C=C24)[C@H]2CCCCN32)cc1 here?
The IC50 was 660 nM.

And the IC50 (A-375)?
Its IC50 is 60 nM.

And the IC50 (A549)?
Its IC50 is 290 nM.

What about the Stability (Plasma [3]) of the same compound?
The Stability was “Unstable”.

What about the Stability (Plasma [4]) of the same compound?
Its Stability is “Unstable”.

And the inhibition of growth at 20 µM [5]?
Its inhibition of growth at 20 µM is 100%.

And the inhibition of growth at 1 µM [6]?
Its inhibition of growth at 1 µM is 98.3%.

And the IC50 [8]?
Its IC50 is 340 nM.

And the Stability (Plasma [9])?
The Stability was “Unstable”.

What about the inhibition of growth at 10 µM [10] of the same compound?
Its inhibition of growth at 10 µM is 100%.

With O=C1C=C2C(C#Cc3ccccc3)=C[C@@H]3C[C@@]2(O1)[C@H]1CCCCN31 as the compound, how does the Stability (Liver microsome [2]) read?
Its Stability is “Unstable”.

What about the Stability (Plasma [3]) of the same compound?
The Stability was “Unstable”.

What about the Stability (Plasma [4]) of the same compound?
The Stability was “Unstable”.

And the inhibition of growth at 20 µM [5]?
Its inhibition of growth at 20 µM is 100%.

And the inhibition of growth at 1 µM [6]?
Its inhibition of growth at 1 µM is 91.9%.

What about the Stability [7] of the same compound?
Its Stability is “Unstable”.

And the Stability (Plasma [9])?
Its Stability is “Unstable”.

What about the inhibition of growth at 10 µM [10] of the same compound?
The inhibition of growth at 10 µM was 100%.

What about the Stability (Liver microsome [11]) of the same compound?
Its Stability is “Unstable”.

For O=C1C=C2C=C[C@@H]3C[C@@]2(O1)[C@H]1CCCCN31 [SECURININE], which IC50 [1] is on record?
The IC50 was greater than 10000 nM.

And the Stability (Liver microsome [2])?
Its Stability is “Unstable”.

And the IC50 (A549)?
Its IC50 is greater than 10000 nM.

And the Stability (Plasma [3])?
The Stability was “Stable”.

And the Stability (Plasma [4])?
Its Stability is “Stable”.

What about the inhibition of growth at 20 µM [5] of the same compound?
The inhibition of growth at 20 µM was 90.7%.

What about the inhibition of growth at 1 µM [6] of the same compound?
Its inhibition of growth at 1 µM is 7.6%.

And the Stability [7]?
The Stability was “Unstable”.

And the IC50 [8]?
The IC50 was greater than 10000 nM.

What about the Stability (Plasma [9]) of the same compound?
The Stability was “Stable”.

What about the inhibition of growth at 10 µM [10] of the same compound?
Its inhibition of growth at 10 µM is 50.6%.

What about the Stability (Liver microsome [11]) of the same compound?
Its Stability is “Stable”.

Reference: ChEMBL document CHEMBL3813637, “Synthesis and Antiproliferative and Metabolic Evaluations of Novel Securinine Derivatives” (ACS Med Chem Lett, 2016)
